# Key:
# Acetylcholinesterase = biological target: T1, Acetylcholinesterase (Mus musculus, UniProt P21836); assay: Inhibition of mouse brain AChE after 1 hr by modified Ellman's colorimetric method
# T1 sequence (P21836 whole entry): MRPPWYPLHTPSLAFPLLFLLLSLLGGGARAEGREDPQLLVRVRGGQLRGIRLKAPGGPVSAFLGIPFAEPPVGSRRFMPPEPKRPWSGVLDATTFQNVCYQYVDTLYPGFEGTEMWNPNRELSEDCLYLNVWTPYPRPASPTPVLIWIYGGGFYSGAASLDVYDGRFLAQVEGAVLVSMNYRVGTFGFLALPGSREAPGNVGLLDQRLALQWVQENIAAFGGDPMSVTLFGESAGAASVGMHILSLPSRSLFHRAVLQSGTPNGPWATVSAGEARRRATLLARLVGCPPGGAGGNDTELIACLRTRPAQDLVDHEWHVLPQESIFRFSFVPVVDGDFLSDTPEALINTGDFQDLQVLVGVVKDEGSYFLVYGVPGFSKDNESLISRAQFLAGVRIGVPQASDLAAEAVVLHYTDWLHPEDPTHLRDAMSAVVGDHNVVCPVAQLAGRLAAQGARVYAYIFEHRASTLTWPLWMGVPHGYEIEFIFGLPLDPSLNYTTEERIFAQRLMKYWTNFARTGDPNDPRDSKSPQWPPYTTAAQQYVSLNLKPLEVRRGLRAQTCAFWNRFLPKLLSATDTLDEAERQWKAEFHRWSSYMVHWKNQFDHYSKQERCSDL
# Method in brief: (§1)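 Enzyme source was a mouse brain extract. Inhibitor was preincubated with enzyme for 1 h at 37 °C, then acetylthiocholine was added together with DTNB. Absorbance at 415 nm was read at 2 min intervals. Activity was taken as percent of the DMSO solvent control. Seven concentrations were tested, and IC50 came from nonlinear regression of a sigmoidal dose-response curve.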
# Cholinesterase = Cholinesterase (Mus musculus, UniProt Q03311); assay: Inhibition of mouse serum BChE after 1 hr by modified Ellman's colorimetric method
# Chain of Cholinesterase (Q03311 whole entry): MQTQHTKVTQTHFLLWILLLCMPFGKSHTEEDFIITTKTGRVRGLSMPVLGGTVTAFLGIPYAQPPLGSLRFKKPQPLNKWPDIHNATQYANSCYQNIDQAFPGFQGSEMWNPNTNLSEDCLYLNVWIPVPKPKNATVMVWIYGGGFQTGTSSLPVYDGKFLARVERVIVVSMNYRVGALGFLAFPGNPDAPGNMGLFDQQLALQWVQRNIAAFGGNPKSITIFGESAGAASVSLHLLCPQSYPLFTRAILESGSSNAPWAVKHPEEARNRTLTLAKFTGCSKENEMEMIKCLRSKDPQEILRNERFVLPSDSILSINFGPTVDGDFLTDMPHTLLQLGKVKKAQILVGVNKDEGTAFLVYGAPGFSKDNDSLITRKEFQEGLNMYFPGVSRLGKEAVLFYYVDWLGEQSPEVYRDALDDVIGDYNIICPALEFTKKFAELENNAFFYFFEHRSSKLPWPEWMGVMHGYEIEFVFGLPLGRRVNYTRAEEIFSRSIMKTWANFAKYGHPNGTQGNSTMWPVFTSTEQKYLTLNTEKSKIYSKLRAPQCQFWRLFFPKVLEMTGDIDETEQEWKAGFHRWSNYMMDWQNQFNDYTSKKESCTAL
# Method in brief: as §1, with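 “serum” for “brain”, “butyrylthiocholine” for “acetylthiocholine”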
SMILES,IC50 (Acetylcholinesterase),IC50 (Cholinesterase)
CC(C)c1ccc(NC(=O)Oc2ccc3c(c2)[C@]2(C)CCN(CC(c4ccccc4)c4ccccc4)[C@@H]2N3C)cc1,> 100 µM,10 µM
CC(C)c1ccc(NC(=O)Oc2ccc3c(c2)[C@]2(C)CCN(C(Cc4ccccc4)c4ccccc4)[C@@H]2N3C)cc1 (stereo not given in full),> 100 µM,15 µM
CC(C)c1ccc(NC(=O)Oc2ccc3c(c2)[C@]2(C)CCN(CCc4ccc(Cl)cc4)[C@@H]2N3C)cc1,> 100 µM,0.5 µM
CC(C)c1ccc(CCN2CC[C@@]3(C)c4cc(OC(=O)Nc5ccc(C(C)C)cc5)ccc4N(C)[C@@H]23)cc1,> 100 µM,3.3 µM
CC(C)c1ccc(NC(=O)Oc2ccc3c(c2)[C@]2(C)CCN(CCc4ccc(Cl)cc4Cl)[C@@H]2N3C)cc1,> 100 µM,2.6 µM
Cc1ccc(CCN2CC[C@@]3(C)c4cc(OC(=O)Nc5ccc(C(C)C)cc5)ccc4N(C)[C@@H]23)c(C)c1,> 100 µM,1.1 µM
CC(C)c1ccc(NC(=O)Oc2ccc3c(c2)[C@]2(C)CCN(CC(C)c4ccccc4)[C@@H]2N3C)cc1 (stereo not given in full),> 100 µM,0.72 µM
CC(C)c1ccc(NC(=O)Oc2ccc3c(c2)[C@]2(C)CCN(CCc4ccccn4)[C@@H]2N3C)cc1,4.2 µM,0.16 µM
CC(C)c1ccc(NC(=O)Oc2ccc3c(c2)[C@]2(C)CCN(CCN4CCCCC4)[C@@H]2N3C)cc1,3.5 µM,0.17 µM
CC(C)c1ccc(NC(=O)Oc2ccc3c(c2)[C@]2(C)CCN(CCc4cccnc4)[C@@H]2N3C)cc1,> 100 µM,0.18 µM
CC(C)c1ccc(NC(=O)Oc2ccc3c(c2)[C@]2(C)CCN(CCc4ccncc4)[C@@H]2N3C)cc1,23 µM,0.17 µM
CC(C)c1ccc(NC(=O)Oc2ccc3c(c2)[C@]2(C)CCN(CCCCc4ccccc4)[C@@H]2N3C)cc1,> 100 µM,0.55 µM
Cc1ccc(CCN2CC[C@@]3(C)c4cc(OC(=O)Nc5ccc(C(C)C)cc5)ccc4N(C)[C@@H]23)cc1,> 100 µM,0.73 µM
CC(C)c1ccc(NC(=O)Oc2ccc3c(c2)[C@]2(C)CCN(CCCc4ccccc4)[C@@H]2N3C)cc1,> 100 µM,0.51 µM
CC(C)c1ccc(NC(=O)Oc2ccc3c(c2)[C@]2(C)CCN(CCc4ccc(F)cc4)[C@@H]2N3C)cc1,> 100 µM,0.5 µM
CC(C)c1ccc(NC(=O)Oc2ccc3c(c2)[C@]2(C)CCN(Cc4ccccc4)[C@@H]2N3C)cc1,> 100 µM,0.51 µM
CC(C)c1ccc(NC(=O)Oc2ccc3c(c2)[C@]2(C)CCN(C)[C@@H]2N3C)cc1 [4-ISOPROPYLPHENSERINE],8.4 µM,0.24 µM
CC(C)c1ccc(NC(=O)Oc2ccc3c(c2)[C@]2(C)CCN(CCc4ccccc4)[C@@H]2N3C)cc1 [PHENETHYLCYMSERINE],> 100 µM,–

# Reference: ChEMBL document CHEMBL1154935, “Design, synthesis, evaluation and QSAR analysis of N(1)-substituted norcymserine derivatives as selective butyrylcholinesterase inhibitors” (Bioorg Med Chem Lett, 2010)
